The results in this text go back to ChEMBL document CHEMBL4513216, “Probing the Open Global Health Chemical Diversity Library for Multistage-Active Starting Points for Next-Generation Antimalarials” (ACS Infect Dis, 2020).

The data set is described as follows: Toxicity liver stage against HepG2, at 10uM. Further details: test concentration 10 uM, cell line HepG2-A16-CD81EGFP. Type of data set: cell-based. The settings on record: human, HepG2-A16-CD81EGFP cells; read-out: INHIBITION
Summed up:
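Uninfected HepG2-A16-CD81EGFP cells, 3 × 10^3 per well, 1536-well, plated on prespotted compound at 10 μM final, parasite-free screening media added to match infected plates; puromycin 10 μM positive, DMSO 0.5% negative; run in parallel with 48 h PbLuc assay at 37 °C, 5% CO2; viability by CellTiter-Glo luminescence, normalized to controls.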
For `O=C(Nc1cc(C(F)(F)F)c[nH]c1=O)c1ccco1`, the cytotoxicity at 10 µM was -8.28%.
With `Fc1ccc(-c2c[nH]c([C@@H]3COCCN3)n2)cc1` the figure was -0.0368%.
Regarding `COCc1cc(C[C@@H]2CC[C@H](O)[C@@H](CN(C)C)O2)no1`, the cytotoxicity at 10 µM came to 12%.
Take `COc1cccc2ccn(CC(=O)NCCC(C)C)c12`: the cytotoxicity at 10 µM was -43.3%.
With `COc1ccc(CNC(=O)CCCc2nnc3ccc(OC)nn23)cc1`, the cytotoxicity at 10 µM is -5.36%.
For `Cc1cc(C)nc(NC(=O)NCCCSc2nncn2C)n1`, the cytotoxicity at 10 µM was found to be 1.74%.
In the case of `O=C(N[C@]12CC1CN(C(=O)c1ccco1)C2)c1ccco1` (some centres not stated), the cytotoxicity at 10 µM is -0.479%.
On to `Cc1noc([C@]23COC[C@H]2CN(C(=O)C2CCOCC2)C3)n1`, for which the cytotoxicity at 10 µM is 9.46%.
Take `CC(C)C(=O)Nc1cccc(C(=O)Nc2ccccn2)c1`: the cytotoxicity at 10 µM is -2.37%.
Take `CCC(CC)CN1CCN(CC(=O)Nc2ccc3nsnc3c2)CC1`: the cytotoxicity at 10 µM is -13.8%.
Consider `CCCn1ncc(C(=O)NC(C)c2c(C)nn(CC)c2C)c1C` (configuration not stated), for which the cytotoxicity at 10 µM came out at 9.91%.
As for `CNc1cnc(CC2COCCN(Cc3ccccc3)C2)cn1` (configuration not stated), the cytotoxicity at 10 µM was determined as 10.9%.
On to `O=S(=O)(c1ccccc1)N1CCOCC(Cc2cccnc2)C1` (configuration not stated), for which the cytotoxicity at 10 µM was 0.812%.
With `Cc1cc(C(=O)N2CCC(O)(Cn3c(C)cc4ccncc43)CC2)on1` the figure was 9.55%.
Take `Cc1cc(C)n(CC(=O)N2CCCC2c2cc3cccnc3[nH]2)n1` (configuration not stated): the cytotoxicity at 10 µM was found to be 3.94%.
With `COc1ccccc1C(=O)N1C[C@@H]2CCCCN(CC(N)=O)[C@@H]2C1`, the cytotoxicity at 10 µM is -4.43%.
As for `COc1ccc(CC2CN(C(=O)c3coc(C)n3)CCO2)cc1` (configuration not stated), the cytotoxicity at 10 µM is 3.8%.
In the case of `Cc1nccnc1CCC1COCCN1C(=O)CCc1c(C)noc1C` (configuration not stated), the cytotoxicity at 10 µM was determined as 5.7%.
`NCc1cnn(-c2ccccc2C(=O)N2CCCC(C(N)=O)C2)c1` (configuration not stated): the cytotoxicity at 10 µM was 1.2%.
The same measure for `O=c1[nH]c2ncccc2n1C1CCCC1`: 10.6%; for `O=C(CN1CCCCC1)Nc1cc(C(F)(F)F)ccc1-n1cccc1`: 5.24%.
Turning to `CCC(CC)(CNC(C)=O)NC(C)c1ccccc1` (configuration not stated), the cytotoxicity at 10 µM was 4.99%.
In the case of `Cc1cncc(C(=O)N(c2ccc(F)cn2)C2CCOCC2)c1`, the cytotoxicity at 10 µM is 0.0591%.
Turning to `COc1ccccc1CC1CCCN(C(=O)c2cn[nH]c2C)C1` (configuration not stated), the cytotoxicity at 10 µM was 7.61%.
Take `COC(=O)C1CCCCN1C(=O)c1ccccc1F` (configuration not stated): the cytotoxicity at 10 µM is 8.96%.
As for `NC(=O)c1ccc(NC(=O)c2ccncc2F)cn1`, the cytotoxicity at 10 µM came out at 6.48%.
`Cc1nc(-c2ccc(CC(=O)N3CCN(C(=O)C4CC4)CC3)cc2)cs1`: the cytotoxicity at 10 µM amounted to 9.86%.
With `O=C(NCc1ccc(N2CCCC2)nc1)N1CCc2sccc2C1`, the cytotoxicity at 10 µM is -6.87%.
With `COc1ccc(F)cc1C(C)NC(=O)Nc1nncs1` (configuration not stated) the figure was 12.4%; with `Cc1n[nH]c(C2CN(CC(=O)NCc3cccs3)CCO2)n1` (configuration not stated), -4.13%; with `Cc1noc(C(C)N2CCN(CC(=O)N3CCCC3)CC2)n1` (configuration not stated), 0.678%.
Take `COc1cccc(CC(=O)NCC(Cc2ccc(F)cc2)C(N)=O)c1` (configuration not stated): the cytotoxicity at 10 µM was found to be 4.78%.
Turning to `CS(=O)(=O)c1cccc(C(=O)NCC2Cc3ccccc3O2)c1` (configuration not stated), the cytotoxicity at 10 µM is -1.26%.
For the compound `CN1CCN(C(=O)c2cnsn2)c2cc(F)ccc21`, the cytotoxicity at 10 µM was -9.03%.
`CCC(CNC(=O)c1nc(=O)[nH][nH]1)Oc1cccc(F)c1` (configuration not stated): the cytotoxicity at 10 µM was -6.76%.
For the compound `Cc1cc(F)ccc1NCC(=O)NCC(F)(F)F`, the cytotoxicity at 10 µM is -2.56%.
With `COc1ccc(C(N)=O)cc1NCc1noc(-c2ccsc2)n1`, the cytotoxicity at 10 µM worked out at 3.33%.
As to `CC(C)CNC(=O)c1ccc(NC(=O)NCC2CC2)cc1Cl`, the cytotoxicity at 10 µM worked out at 7.71%.
Turning to `O=C(c1ccc(N2CCCC2)nn1)N1CCCc2ccc(F)cc21`, the cytotoxicity at 10 µM is -1.7%.
`CNS(=O)(=O)CC(=O)NC(C)Cc1ccc(Br)cc1` (configuration not stated): the cytotoxicity at 10 µM is -10.9%.
In the case of `CC(Cn1cccn1)NC(=O)NCCCN1CCCCCC1=O` (configuration not stated), the cytotoxicity at 10 µM was 12.3%.
With `Cc1nsc(NC2CCOC3(CCCC3)C2)n1` (configuration not stated) the figure was 8.85%.
`CC1CN(C(=O)NCCn2ccnc2)CCO1` (configuration not stated): the cytotoxicity at 10 µM was -49.5%.
With `Cc1ncccc1NC(=O)C1=NOC2(CCN(Cc3nccs3)C2)C1` (configuration not stated) the figure was 2.11%; with `COc1ccc(-c2cn[nH]c2)cc1CNC1CCCC1`, -45.3%.
For the compound `CC(C)Cc1ncc2c(n1)CN(c1cc(NC3CC3)nc(N)n1)C2`, the cytotoxicity at 10 µM was -5.82%.
In the case of `CC(C)Nc1cc(N2CCN(Cc3ccccc3)C(CCO)C2)ncn1` (configuration not stated), the cytotoxicity at 10 µM is 7.9%.
With `O=C(CO)N1CCC2(CC1)CC(=O)N(Cc1cc(F)cc(F)c1)C2`, the cytotoxicity at 10 µM was determined as 9.92%.
Consider `O=C1CCCCCN1CCc1nc(-c2cccnn2)no1`, for which the cytotoxicity at 10 µM was -1.75%.
Take `CCCOC1CCCN(c2nc(COC)nc3c2cnn3C)C1` (configuration not stated): the cytotoxicity at 10 µM was -1.42%.
On to `CCCN1CCN(c2ccc(-c3nc(C)no3)cn2)CC1`, for which the cytotoxicity at 10 µM came out at 8.95%.
In the case of `CC1CCCN1Cc1ccccc1-c1nc(C(C)(C)C)cc(=O)[nH]1` (configuration not stated), the cytotoxicity at 10 µM was found to be 11.4%.
Turning to `Cc1ccc(C(=O)NCCSCc2cccs2)cn1`, the cytotoxicity at 10 µM was -3.95%.
`CCOc1ccc(C2CCCN2C(=O)NCCn2ccnc2)cc1` (configuration not stated): the cytotoxicity at 10 µM was 0.632%.
With `Cc1cnn(CC2CCCCN2C(=O)CC(F)(F)F)c1` (configuration not stated), the cytotoxicity at 10 µM is -11.5%.
With `CC(=O)Nc1nc(C(=O)NCc2ccnc(N3CCCC3)c2)cs1` the figure was -1.94%; with `CN(C)C(=O)Cc1nc(CN2CCn3c(nnc3C3CC3)C2)cs1`, -9.66%; with `Cc1cnn(CC2CCCN2Cc2ncc(-c3ccccc3)o2)c1` (configuration not stated), -8.4%.
In the case of `COc1ccc(N2CCCC3(C2)CN(c2cccnc2)CCO3)cc1` (configuration not stated), the cytotoxicity at 10 µM was 6.59%.
As to `Cc1ccc(CN2CCc3[nH]nc(C(=O)N(C)C)c3C2)s1`, the cytotoxicity at 10 µM was -7.55%.
With `CC(C)CN1CCS(=O)(=O)[C@@H]2CCN(S(=O)(=O)c3ccccc3)CC[C@@H]21` the figure was 3.62%; with `Cc1ncnc2c1CCN(Cc1nccs1)CC2`, 9.91%; with `Cn1nc(COCC2CC2)c2c1CN(C(=O)c1ccno1)CC2`, -5.91%.
As to `Fc1ccc(CN2CCc3ncnc(C4CCOC4)c3CC2)cc1` (configuration not stated), the cytotoxicity at 10 µM is 12.3%.
The same measure for `CN1CCn2c(-c3cccc(F)c3)cnc2C12CCN(CC1CC1)CC2`: 8.13%; for `CC(C)N(C)C[C@H]1C[C@@H]2CN(Cc3ccco3)C[C@@H]2O1`: -4.22%; for `CNC(=O)CN1CCO[C@H]2CN(CC3CCOC3)C[C@H]21` (some centres not stated): 7.64%.
Consider `Cn1ccnc1CN1CCC2(CC1)CCN(c1cncnc1)C2=O`, for which the cytotoxicity at 10 µM is -65%.
The same measure for `COCCN1CCC2(CCCN(Cc3ccoc3)C2)C1=O` (configuration not stated): 0.582%; for `Cc1ccc(CN2C[C@@H]3CN(C(=O)c4cccn4C)C[C@@H]3C2)cc1`: -4.25%; for `Cc1ccc(CN2CC[C@H]3[C@H]2CCN3S(=O)(=O)C2CC2)cc1`: 10.2%.
The same measure for `CC(C)CN1CCCC2(CCN(c3ccc(C#N)cn3)C2)C1` (configuration not stated): 5.22%.
